Columns and labels:
α-glucosidase [1] = experiment: Enzyme kinetic study; format: biochemical, Saccharomyces cerevisiae; conditions: Km increased, Vmax constant with rising inhibitor concentration
In short: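 Yeast α-glucosidase (1 U/mL) was preincubated 15 min at 30 °C with test compound at 0, 12.5, 25 and 50 µM or 0, 15, 30 and 60 µM. p-Nitrophenyl α-D-glucopyranoside was then added at graded concentrations, and absorbance change at 405 nm was followed for 20 min. Double-reciprocal plots were made, and KI was taken from a replot of apparent Km versus inhibitor concentration.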

α-glucosidase [2] = experiment: Fluorescence quenching measurements and thermodynamic analysis of binding; set-up: species or system Saccharomyces cerevisiae
In short: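 α-Glucosidase (0.1 U/mL) was equilibrated 10 min with test compound at 0 to 1.0 µM. Emission was scanned from 300–450 nm with excitation at 280 nm in a 1.0 cm quartz cell, and enzyme-free compound background was subtracted. Spectra covered 20–60 °C. KA came from F0/(F0–F) versus total drug concentration at 20 °C and 60 °C, with binding-site number at 20 °C.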

[3] = system: Saccharomyces cerevisiae α-glucosidase; experiment: α-Glucosidase inhibition assay; format: biochemical; conditions: IC50 compared with acarbose

Compound	inhibition mode (α-glucosidase [1])	KA (binding constant) (α-glucosidase [2]; 20 °C)	KA (binding constant) (α-glucosidase [2]; 60 °C)	times more potent than acarbose [3] [times]
COc1ccccc1NC(=O)Cn1cc(CSc2nc3ccccc3c3nc4ccccc4n23)nn1 [27e, 2-(4-((benzo[4,5]imidazo[1,2-c]quinazolin-6-ylthio)methyl)-1H-1,2,3-triazol-1-yl)-N-(2-methoxyphenyl)acetamide]	competitive inhibition	6.8 × 10 ^4 L mol^–1 s^–1	5.0 × 10 ^4 L mol^–1 s^–1	–
COc1ccccc1NC(=O)Cn1cc(CSc2nc3ccccc3c3nc(-c4ccccc4)c(-c4ccccc4)n23)nn1 [19e, 2-(4-(((2,3-diphenylimidazo[1,2-c]quinazolin-5-yl)thio)methyl)-1H-1,2,3-triazol-1-yl)-N-(2-methoxyphenyl)acetamide]	competitive inhibition	4.8 × 10 ^4 L mol^–1 s^–1	2.7 × 10 ^4 L mol^–1 s^–1	15

Reference: PMC11555253 (Scientific Reports, 2024)
